HSP90 inh – HSP90 inhibitors, primary screen, cell lysate, luminescence | Rabbit reticulocyte lysate, luciferase refolding luminescence, 3 h | actives 0.91% (n = 290,000) | Heat shock protein HSP 90 (rabbit reticulocyte lysate; luciferase refolding) | inhibition, % at 5.6 µM;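 active = inhibition above the screen-wide mean plus 3 SD, computed separately per campaign, cut at about 16% in these data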;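 note: 0% = DMSO wells and 100% = 60 µM geldanamycin wells; inhibitors lower the luminescence because luciferase stays unfolded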
HSF1 activator – HSF-1 activators, primary screen, NIH3T3-HGL cells, MG132 stress, luminescence, single point. activation, % at 9 µM. actives 1.7% (n = 300,000). NIH3T3-HGL HSF-1 luciferase reporter, 8 h; 100% = twice DMSO control signal;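 active = mean replicate activation of at least 50% with a set share of replicates each reaching 50%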;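 note: 0% = median of the neutral control wells and 100% = twice that signal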
DNA FID counter-1 – compounds displacing fluorescent DNA intercalator, primary screen, artefact control for HCV NS3 helicase inhibitor project, biochemical, FID fluorescence | DNA fluorescent intercalator displacement | inhibition, % at 7.9 µM | actives 0.17% (n = 290,000) | AID 1845, 2009;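 note: 0% = vehicle and 100% = reference compound; higher means more ethidium bromide displaced from hairpin DNA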
HSF1 inhib – HSF1 inhibitors in luciferase reporter cells, primary screen, cell-based, NIH3T3, luminescence; activity change, negative = inhibition, % at 7.5 µM (by protocol); AID 2098, 2009; actives 0.77% (n = 300,000); NIH3T3-HGL HSE-luciferase, MG132-induced, luminescence 8 h; hits give low values;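 active = more than half of replicate wells show activity change below -50%, luminescence cut by over half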;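 note: luciferase reports HSF-1 transcriptional activity via heat shock element; 0% = median of DMSO wells and -100% = zero luminescence signal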
HCV NS3 hel inh – inhibitors of HCV NS3 helicase, primary screen, biochemical, Cy5 molecular beacon fluorescence | Hepatitis C virus NS3 helicase | NS3 helicase DNA unwinding | inhibition, % at 10.9 µM | actives 0.56% (n = 290,000);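 active = inhibition above the mean of all tested compounds plus 3 SD, set per campaign, cut at about 35% in these data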;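 note: 0% = DMSO wells and 100% = thioflavine S control wells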
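Assay system – hepatitis C virus NS3 helicase domain fragment enzyme · Buffer or medium – MOPS pH 6.5, MgCl2, DTT, Tween20, BSA · Reagent – Cy5/quencher beacon DNA duplex and ATP to start · Compound – single 10.9 µM dose · Timing – 1 h at 25 °C · Technique – Cy5 beacon fluorescence read at start and 1 h · Measure – % inhibition of unwinding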
core dimer inh – inhibitors of HCV core protein dimerization, primary screen, biochemical, TR-FRET, high-throughput; TR-FRET GST/Flag-core106 dimerization, 1536-well; inhibition, % at 5 µM; actives 0.33% (n = 300,000); AID 1899, 2009;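 active = inhibition above the mean of all tested compounds plus 3 SD, set per screening campaign, cut at about 45% in these data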
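System – GST-tagged and Flag-tagged HCV core protein residues 1-106 · Repeats – one well for each compound · Technique – TR-FRET 671 and 617 nm emission · Doses – one concentration, 5 µM, in 0.5% DMSO · Times – 4 h, 22.5 °C incubation · Also added – Eu donor and XL665 acceptor anti-tag antibodies · Measure – percent inhibition of core106 dimerization signal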
NS3 helicase cf – HCV NS3 helicase inhibitors, retest, confirmation, biochemical, Cy5 molecular beacon fluorescence, triplicate; inhibition, % at 10.9 µM; actives 31% (n = 1,600); shares compounds with HCV NS3 hel inh; NS3 helicase DNA unwinding;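 active = inhibition above the mean of all tested compounds plus 3 SD, cutoff set per campaign, cut at about 36% in these data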
DNA FID counter-2 – compounds displacing fluorescent DNA intercalator, artefact control for HCV NS3 helicase inhibitor project, biochemical, FID fluorescence, triplicate; shares compounds with HCV NS3 hel inh; DNA fluorescent intercalator displacement; inhibition, % at 7.9 µM; actives 4% (n = 1,600); AID 1945, 2009;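 note: 0% = vehicle and 100% = reference compound; higher means more displacement of ethidium bromide from the DNA hairpin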
* hit, by the source's call. Only some compounds are listed: those with a hit (about 3.9% of all), similar ones and a draw of the others. Cut-off read from the data, not from the text of the source, unless noted: active = inhibition above about 37%; inactive = the rest.

`C/C(=N\NC(=O)c1cc2ccccc2cc1O)c1ccc(C)o1` gave HSP90 inh 0, HSF1 activator 25, DNA FID counter-1 -21, HSF1 inhib 45, HCV NS3 hel inh 47*, core dimer inh -7, NS3 helicase cf 10 and DNA FID counter-2 -9.
Screening CCc1cc2ccc(C)cc2nc1SCC(=O)Nc1cc(C)on1 returned HSP90 inh -1, HSF1 activator -35, DNA FID counter-1 8, HSF1 inhib -19, HCV NS3 hel inh -2 and core dimer inh 5.
CCOC(=O)C1Nc2ccc(Br)cc2C2C=CCC12 (stereo unspecified) was read as HSP90 inh -2, HSF1 activator -4, DNA FID counter-1 0, HSF1 inhib -2, HCV NS3 hel inh 39*, core dimer inh 50*, NS3 helicase cf 26 and DNA FID counter-2 -4.
For Cc1ccc(OCC(=O)N/N=C\c2ccc(-c3cccc(C(=O)O)c3)o2)c(C)c1 the results were HSP90 inh 4, HSF1 activator -9, DNA FID counter-1 -33, HSF1 inhib -15, HCV NS3 hel inh 43*, core dimer inh 0, NS3 helicase cf 91* and DNA FID counter-2 -13.
CC(=O)Oc1cc2cccc(OC(C)=O)c(=O)c2c(OC(C)=O)c1OC(C)=O was read as HSP90 inh 0, HSF1 activator -5, DNA FID counter-1 -7, HSF1 inhib -6, HCV NS3 hel inh 53*, core dimer inh -16, NS3 helicase cf -7 and DNA FID counter-2 8.
For Cc1ccc(/C=C(\C#N)C(=O)NCC2CCCO2)o1 (stereo unspecified) the results were HSP90 inh 0, HSF1 activator 14, DNA FID counter-1 -2, HSF1 inhib 2, HCV NS3 hel inh -2 and core dimer inh -9.
Screening CCCCNC(=O)C1c2ccccc2Oc2ccccc21 returned HSP90 inh 6, HSF1 activator -15, DNA FID counter-1 5, HSF1 inhib -11, HCV NS3 hel inh 0 and core dimer inh -4.
`Cc1ccc(CSCC2Nc3ccc(C(=O)N4CCN(c5cccc(C)c5)C(C)C4)cc3NC2=O)cc1` (stereo unspecified) gave HSP90 inh 3, HSF1 activator -6, DNA FID counter-1 -34, HSF1 inhib -3, HCV NS3 hel inh 38*, core dimer inh 71*, NS3 helicase cf -9 and DNA FID counter-2 -36.
CCc1cc2c(=O)n(Cc3ccco3)c(SCC(=O)N3CCCc4ccccc43)nc2s1 was read as HSP90 inh 3, HSF1 activator 3, DNA FID counter-1 -32, HSF1 inhib -3, HCV NS3 hel inh 43*, core dimer inh 22, NS3 helicase cf 25 and DNA FID counter-2 -16.
`Cc1c(C(=O)c2ccc(F)cc2F)c2ccccn2c1CCC#N` gave HSP90 inh 10, HSF1 activator 3, DNA FID counter-1 -3, HSF1 inhib -6, HCV NS3 hel inh 49*, core dimer inh -18, NS3 helicase cf -7 and DNA FID counter-2 14.
C#CC(CC)(CC)NC(=O)NC1CCCCC1 was read as HSP90 inh -1, HSF1 activator 4, DNA FID counter-1 -3, HSF1 inhib -5, HCV NS3 hel inh 6 and core dimer inh 4.
CCC(C)NC(=O)CSc1nc2c(sc(=S)n2Cc2ccco2)c(=O)n1-c1ccccc1 (stereo unspecified) was read as HSP90 inh -1, HSF1 activator 16, DNA FID counter-1 -6, HSF1 inhib -5, HCV NS3 hel inh 7 and core dimer inh 5.
